The whole screen tested about 310,000 compounds, of which about 1,400 (0.45%) were called active.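 The calls were made as follows: active = calcium response B-score plate-corrected fluorescence ratio at least 3 library SD, with starting fluorescence B-score inside 5 SD; inactive = the rest.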 Only a selection was taken, and actives are over-represented in it overall.
What follows are compounds tested against Mas-related G-protein coupled receptor member X1 (Homo sapiens) (UniProt Q96LB2) (assay: agonists of human MrgX1 receptor, primary screen, HEK293 cells, Fluo-4 calcium flux (AID 588627;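 as to B-score: B-score of the peak-minus-trough calcium fluorescence change over baseline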)). Conditions: Fluo-4 calcium fluorescence, agonist mode, at 10 µM; active compounds read high.
Chain of Mas-related G-protein coupled receptor member X1 (Homo sapiens) (Q96LB2 whole entry, looked up): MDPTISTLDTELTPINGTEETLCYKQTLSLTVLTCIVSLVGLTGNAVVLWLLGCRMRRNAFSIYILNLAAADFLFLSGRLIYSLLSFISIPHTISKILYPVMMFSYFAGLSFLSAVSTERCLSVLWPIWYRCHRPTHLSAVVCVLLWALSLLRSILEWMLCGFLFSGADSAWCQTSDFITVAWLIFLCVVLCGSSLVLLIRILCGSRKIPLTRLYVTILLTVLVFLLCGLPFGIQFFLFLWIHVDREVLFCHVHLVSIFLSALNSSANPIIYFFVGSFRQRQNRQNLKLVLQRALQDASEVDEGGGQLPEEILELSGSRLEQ
Summary of the method: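 Material: MrgX1-expressing HEK293 cells / Dosing: compound as first of three additions / Incubation: overnight seeding, then 1 h dark dye loading / Signal: Fluo-4 NW calcium fluorescence / Evaluation: B-scored fluorescence response ratio / Benchmarks: positive and negative control wells on each plate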

B-score, active:
O=[N+]([O-])/C=C/c1ccc2c(ccn2Cc2ccccc2)c1 37.8
CCCCC(=O)NNC(=S)NC(=O)C(c1ccccc1)c1ccccc1 145
O=C1NC(=O)C2C1C(c1ccc([N+](=O)[O-])cc1)=NN2Cc1ccccc1 (centres undefined) 42.5
CC(C[N+](C)(C)C)OC(N)=O (centres undefined) 36.5
COc1ccccc1N(CC(=O)N1CCCCC1)S(=O)(=O)c1ccccc1 50
FC(F)(F)C1CCCN(c2nsc3ccccc23)C1 (centres undefined) 30.1
CC[n+]1cc(C)ccc1/C=C/c1ccc(N(C)C)cc1 27.3
CN1CCN(/N=C/c2ccc(-c3ccc([N+](=O)[O-])cc3)o2)CC1 31.5
Cc1ccnc(-n2sc3ccccc3c2=O)n1 37
O=C1Nc2cc(C(=O)N3CCN(c4ccc(F)cc4)CC3)ccc2NC1CSCc1cccc(F)c1 (centres undefined) 28.7
O=C1/C(=C/c2ccc(F)cc2)SC(=S)N1NS(=O)(=O)c1ccccc1 27.7
CCS(=O)(=O)n1nc(-c2ccccc2)nc1SCc1ccccc1 27.5
COc1ccc2c(c1)OC(O)(C(F)(F)C(F)F)CC2=O (centres undefined) 79.7
CCCCN1C(N)=NC[C@@H]1CC1CCCCC1 36.9
CCN(CC)C(=O)CSC(Nc1cccc(F)c1)=C(C#N)C#N 39.4
O=C1C(=O)N(CC2COc3ccccc3O2)c2ccccc21 (centres undefined) 56
CN(C)c1ccc(/C=C2\NC(=S)N(Cc3ccccc3)C2=O)cc1 49.1
Cn1c2ccccc2c2cc(/C=C(\NC(=O)c3ccccc3)C(=O)NCC(=O)O)ccc21 52.2
Cc1onc(-c2ccccc2)c1C(=O)NNC(=S)NC(=O)c1ccc(F)cc1 126
COc1ccc(C(=O)NC(=S)NNC(=O)CCc2ccccc2)cc1 107

B-score, inactive:
CCn1c(CC(=O)Nc2ccccc2)nnc1SCC(=O)N1CCOCC1
CCOC(=O)CNC(=O)/C(=C\c1ccc(F)cc1)NC(=O)c1ccccc1
CCOC(=O)/C(=N\Nc1ccccc1[N+](=O)[O-])c1csc(Nc2ccccc2)n1
CC(=O)Nc1ccc(NC(=O)CN2C(=O)COc3ccc(S(=O)(=O)N4CCCCC4)cc32)cc1
Cc1cc(O)c(C2(O)C(=O)Nc3ccccc32)cc1C (centres undefined)
Cc1ccc(C(=O)C(C)OC(=O)Cc2n[nH]c(=O)c3ccccc23)cc1C (centres undefined)
COc1ccc(C2(O)C(=O)Nc3ccccc32)cc1 (centres undefined)
CCN(CC(=O)Nc1ccc2c(c1)OCCO2)Cc1cc(=O)oc2cc(C)c(C)cc12
COc1ccc(-c2nc(CN3CCN(c4ncccn4)CC3)c(C)o2)cc1C
Cc1ccccc1NC(=O)Cn1cc(C(=O)C2CC2)c2ccccc21
COc1ccc(C)cc1N(CC(=O)N1CCCC1)S(=O)(=O)c1ccccc1
O=C(Nc1cccc(F)c1)c1coc(=O)c(Br)c1
O=C(CSC1=NS(=O)(=O)c2cc(F)ccc2N1)Nc1ccccc1F
CCS(=O)(=O)c1cc([N+](=O)[O-])c(Sc2ccccc2N)s1
COC(=O)CNC(c1ccccc1Cl)c1cc(Br)ccc1NC(=O)CCN1CCOCC1 (centres undefined)
COc1cc2c3c(c1)/C(=C1/SC(=S)NC1=O)C(=O)N3C(C)(C)C=C2C
Cc1cccc(-c2nc(Nc3ccc(O)cc3)c3ccccc3n2)c1
O=C(O)c1ccc(/C=C2\SC(=S)N(NC(=O)c3ccc(Br)cc3)C2=O)cc1
COc1ccc(OCc2cn3c(C)cc(C)nc3n2)cc1
COc1cccc(CNC(=O)c2nnn(CC(=O)Nc3cc(C)ccc3C)c2N)c1
CCC(C)c1ccc(O)c(/C=N/O)c1 (centres undefined)
COc1ccc(CCNc2ncnc3c2nnn3Cc2ccccc2)cc1
CCCc1nc(N2CCN(C)CC2)c2sc(=S)n(-c3ccccc3)c2n1
C=CCn1c(=NC(=O)c2cccs2)sc2cc(NC(C)=O)ccc21
COC(=O)c1cn(CC(=O)NCc2cccs2)c2ccccc12
COCCNC(=O)C1CCN(C(=O)C2CC(=O)N(c3ccc(C)cc3)C2)CC1 (centres undefined)
Cc1ccc(S(=O)(=O)N(CC(=O)NN=C2CCN(C)CC2)c2ccc(F)cc2)cc1
OC(C#CCN1CCOCC1)(c1ccccc1)C1CCCCC1 (centres undefined)
Cn1c(N)cc(-c2ccc(F)cc2)c(C#N)c1=O
O=C(CN1C(=O)C2C3C=CC(C3)C2C1=O)NCC1COc2ccccc2O1 (centres undefined)
CCCOc1ccc(Cn2ccnc2)cc1[N+](=O)[O-]
CN(CC(=O)Nc1cccc(F)c1)C(=O)C1CSC2(C)CCC(=O)N12 (centres undefined)
CC(=O)Nc1nc2c(s1)C(=O)NCC(C)(C)C2
CCCc1[nH]nc2c1C(c1ccc(OC(=O)c3ccco3)cc1)C(C#N)=C(N)O2 (centres undefined)
COc1cccc(CN(C)CC(O)COC(c2ccccc2)c2ccccc2C)c1 (centres undefined)
CN(C)c1ccnc2sc(C(=O)c3ccccc3)c(N)c12
CCn1c(SCc2ccccc2)nc2c(c1=O)SCC2
CCCc1[nH]nc2c1C(C1CC=CCC1)C(C#N)=C(N)O2 (centres undefined)
CN(c1cccc(NC(=O)Nc2ccc(Cl)cc2)c1)S(C)(=O)=O
COc1ccc(S(=O)(=O)N2CCN(c3ncnc4c(-c5ccccc5)nsc34)CC2)cc1
CCCCn1c(N)c(N(CCOC)C(=O)c2cccc(S(=O)(=O)N3CCCCC3)c2)c(=O)[nH]c1=O
O=C(NCCCN1CCN(c2ccc(F)cc2)CC1)Nc1ccc([N+](=O)[O-])cc1
O=C(NC1CCCCC1)c1ccc(-c2ccc(Cl)cc2)o1
CC(C)OC(=O)CN1C(=O)C(=O)c2ccccc21
COc1ccccc1/C=C/CN1CCC(CO)(Cc2ccccc2)CC1
O=C1CC2(CCCC2)Oc2ccc(Cl)cc21
NC1=NC(=O)C2(COC(c3ccccc3Cl)OC2)S1 (centres undefined)
Cc1cccc(-c2nc3ccccc3c(=O)n2NC(=O)Cc2ccc(Cl)cc2)c1
CCOCCCNC(=S)Nc1ccc2nc(N3CCN(CC)CC3)cc(C)c2c1
CSCc1nnc(NC(=O)c2ccc(S(=O)(=O)N3CCCCC3C)cc2)o1 (centres undefined)
CCOC(=O)CCc1c(C)c(C#N)c2[nH]c3ccccc3n2c1=O
O=C(N/N=C/c1cc(Br)c(O)c([N+](=O)[O-])c1)C(O)(c1ccccc1)c1ccccc1
O=C(NCCN1CCOCC1)c1cc(-c2cccs2)nc2ccccc12
CCN(CC)C(=O)C(=O)Nc1cccc(Br)c1
CCc1cccc(C)c1NC(=O)COC(=O)Cc1ccsc1
NC(=O)N1CCCC1C(=O)Nc1ccc(Cl)c(Cl)c1 (centres undefined)
Cc1[nH]n(-c2cccc(Cl)c2)c(=O)c1/C=N/n1c(C)nc2ccccc2c1=O
COc1ccc(NC2CC(=O)N(C)C2=O)cc1 (centres undefined)
CC(C)N(c1ccccc1)c1ncnc(NCCC(=O)O)c1[N+](=O)[O-]
O=c1nc2s/c(=C\c3ccco3)c(=O)n2nc1Cc1ccccc1
CCCCn1c(N)c(N(CC(C)C)C(=O)CSc2ccc([N+](=O)[O-])cc2)c(=O)[nH]c1=O
Cc1ccc(CS(=O)(=O)CCC(=O)NC2CC2)cc1
CCS(=O)(=O)n1nc(-c2ccc(OC)cc2)nc1SC
C#CCOCCOCCOCCNc1nc(N2CCN(C(=O)CCCCCCCCCCNC(=O)[C@H]([C@@H](C)CC)n3cc(CCCCN=C(N)N)nn3)CC2)nc(N2CCN(C(=O)CCCCCCCCCCNC(=O)[C@H](CO)n3cc(CCCSC)nn3)CC2)n1
CCNc1nc(-c2cc3ccccc3o2)cs1
NS(=O)(=O)c1ccc(NC(=O)COC(=O)C2(c3ccc(F)cc3)CCCC2)cc1
CCOc1ccc(C(C)C)cc1S(=O)(=O)n1nc(C)cc1C
CC(C)C(=O)NCC(c1cccs1)S(=O)(=O)c1ccc(F)cc1 (centres undefined)
CC(C)(C)NC(=O)CN(C(=O)c1csnn1)c1ccccc1-c1ccccc1
COc1ccccc1NC(=O)C1=C(C)Nc2nnnn2C1c1cccc(Br)c1 (centres undefined)
O=[N+]([O-])c1ccc2c(c1)C(O)n1nc(-c3ccccc3)nc1S2 (centres undefined)
O=C(c1cc(C(=O)N2CCN(c3ccc(F)cc3)CC2)cc([N+](=O)[O-])c1)N1CCN(c2ccc(F)cc2)CC1
CCCCc1nc(SCC(=O)Nc2nnc(C(C)C)s2)n[nH]1
C=CCNC(=S)NNC(=O)c1cc(Cl)ccc1OC
Cc1ccc(C(=O)NNC(=O)C(C)Oc2ccc3ccccc3c2)o1 (centres undefined)
CCCCN(C)CCCNC(=O)c1cc(-c2cccs2)nc2ccccc12
CC(=O)c1c(O)cc2n(c1=O)-c1ccc(Cl)cc1C2(C)C
O=C(CC1SCCNC1=O)Nc1ccc(Cl)c(Cl)c1 (centres undefined)
Cc1cccc(-c2nc3c(c(SCC(=O)N4CCOCC4)n2)CCCC3)c1
